Test results reported in article PMC4445693 (Clinical Pharmacology : Advances and Applications, 2015).
Where two headings read alike, the source gives them in different places.

What was measured:
[1] = Single-dose plasma and skin-tissue pharmacokinetics of daptomycin in rats; assay type: in vivo, rat
Procedure, shortened: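 Rats (10 weeks), scalp depilated, sevoflurane-anaesthetised; test compound 10 mg/mL in saline s.c. Blood and 10×15 mm scalp skin sampled 1, 3, 5, 8, 12 h (3/time point); skin homogenised in 9 vol 1% phosphate buffer pH 6.0, extracted 4°C 18 h. Acetonitrile precipitation, mefenamic acid internal standard; C8 HPLC, UV 214 nm. Cmax/Tmax observed; AUC, MRT by trapezoidal rule; mean ± SD.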

[2] = cited from earlier work
[3] = human plasma; cited from earlier work
[4] = cited from earlier work; for AUC24 h in plasma: rat
[5] = male, Wistar, rat, plasma, sc, 50 mg/kg, SD

CCCCCCCCCC(=O)N[C@@H](Cc1c[nH]c2ccccc12)C(=O)N[C@H](CC(N)=O)C(=O)N[C@@H](CC(=O)O)C(=O)N[C@@H]1C(=O)NCC(=O)N[C@@H](CCCN)C(=O)N[C@@H](CC(=O)O)C(=O)N[C@H](C)C(=O)N[C@@H](CC(=O)O)C(=O)NCC(=O)N[C@H](CO)C(=O)N[C@@H]([C@H](C)CC(=O)O)C(=O)N[C@@H](CC(=O)c2ccccc2N)C(=O)O[C@@H]1C [daptomycin]
Tmax skin tissue ([1]; male Wistar rats, single subcutaneous 50 mg/kg, skin tissue): 3.0 h | Tmax ([1]; male, Wistar, rat, plasma, sc, 50 mg/kg): 3 h | AUC(0-inf) [1, 5]: 812 ± 31.9 µg·h/mL | Cmax [1, 5]: 176 ± 6.3 µg/mL | MRT [1, 5]: 2.28 ± 0.33 h | half-life [1, 5]: 1.58 ± 0.23 h | Protein binding in rat serum [2]: 89.3% | Plasma protein binding in humans [3]: 92% | t½ ([4]; rat plasma, previous studies): 1.6 to 2.9 h | AUC24 h in plasma ([4]; intraperitoneal dose of 30 mg/kg/day): 558 µg·h/mL | AUC24 h in plasma ([4]; subcutaneous dose of 40 mg/kg/day): 605 µg·h/mL
